The source of these data is paper PMC6648849 (ACS Omega, 2019).

Data set [1] deals with HepG2 cells. As to the kind of experiment: cell viability assay. The class given is cell-based, human. Conditions: 0–20 μM, 37 °C, 5% CO2, WST (Cell Counting Kit-8), absorbance at 450 nm. The method in brief: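 HepG2 cells plated at 1.0 × 10^4 cells/well and grown 24 h at 37 °C, 5% CO2. Medium replaced with 0–20 μM test compound for 24 or 72 h. Then fresh medium plus Cell Counting Kit-8 (WST) reagent, 4 h incubation, and absorbance read at 450 nm. Viability (%) is relative to untreated control cells set as 100%.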

For data set [2], the system named is MTs. As to the kind of experiment: depolymerization/polymerization of MTs in living HepG2 cells. It is filed as cell-based, human. Conditions: 10 μM colchicine coincubated with 10 μM TP–TMR, 6 h, 37 °C. The method in brief: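 HepG2 cells expressing BacMam-delivered tubulin–GFP were coincubated with 10 μM test compound and 10 μM colchicine for 6 h at 37 °C under 5% CO2. Nuclei stained with Hoechst 33342 after a PBS wash. Compound and tubulin–GFP signals imaged by confocal microscopy to assess colocalization of compound fluorescence with microtubule fibres.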

The subject of data set [3] is HepG2 cells. Description: cellular uptake by CLSM in HepG2 cells. It is filed as cell-based, human. Conditions: 10 μM, 6 h, 37 °C, 5% CO2; CLSM fluorescence imaging. The gist of the method: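 HepG2 cells seeded on glass-bottom dishes at 2.0 × 10^4 cells/well, grown ~24 h, then transduced with BacMam tubulin–GFP for 24 h at 37 °C, 5% CO2. Incubated with 10 μM test compound in medium, PBS-washed, and nuclei stained with 5 μg/mL Hoechst 33342 for 10 min. Confocal imaging: compound ex 550/em 574 nm, GFP ex 489/em 510 nm.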

The subject of data set [4] is MTs. Conditions: cited from earlier work.
The conditions of data set [5]: cited from earlier work.

Consider `COc1cc2c(c(OC)c1OC)-c1ccc(OC)c(=O)cc1[C@@H](NC(C)=O)CC2` [colchicine], for which the “cytotoxicity against HepG2 cells, 24 h” value in the data set with HepG2 cells [1] was “clear cytotoxicity in a concentration-dependent manner”. In addition, the “effect on polymerization of MTs in HepG2 cells” value with MTs [2] is on record as “polymerization of MTs was inhibited”. With `CC(=O)O[C@H]1C(=O)[C@@]2(C)[C@H]([C@H](OC(=O)c3ccccc3)[C@]3(O)C[C@H](OC(=O)[C@H](O)[C@@H](NC(=O)c4ccccc4)c4ccccc4)C(C)=C1C3(C)C)[C@]1(OC(C)=O)CO[C@@H]1C[C@@H]2O` [taxol], the “cytotoxicity against HepG2 cells, 24 h” value in the data set with HepG2 cells [1] was “clear cytotoxicity in a concentration-dependent manner”.

“5(6)-carboxytetramethylrhodamine [TMR–COOH]”: in the data set with HepG2 cells [3], the “cellular uptake into HepG2 cells” value is on record as “not observed”. For the molecule CGGGKKHVPGGGSVQIVYKPVDL [TP], the “effect of binding on polymerization/depolymerization of MTs in vitro” value in the data set with MTs [4] is reported as “does not inhibit”. In addition, the water solubility entry in data set [5] is “high water solubility at millimolar concentrations”.
